Screening data from PubChem.
Only some compounds are listed: those with a hit (about 5.9% of all), similar ones and a draw of the others.
DAT uptake mod: changed human dopamine transporter uptake under cocaine IC80; actives 1.3% (n = 110,000); AID 449768; Q01959; LLC-PK1 hDAT cells, [14C]-dopamine uptake with cocaine IC80; actives deviate in either direction; B-score at 10 µM;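 active = Z score or B-score, a plate-position-corrected score, falls beyond the plate's 99.7% confidence bounds, in either direction; inactive = both scores lie inside the 99.7% bounds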;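 also: scored against the spread of the other compound wells on the same plate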
Measles CPE: protection of cells from measles virus | Measles virus-infected cells, CPE protection, absorbance | protection (pct of control), % at 4 µM | AID 841 | actives 1.5% (n = 140,000); in the data active = protection mostly above about 24%, no sharp cut-off; inactive = mostly below about 26%
Phagocytosis inh: inhibitors of macrophage phagocytosis; J774A.1 macrophage IgG-bead phagocytosis, imaging; inhibition, % at 5 µM; actives 0.07% (n = 110,000);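 active = inhibition above the mean of the plate negative controls plus 5 SD, cut at about 13% in these data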;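 also: phagocytic index as fraction of beads internalized from green versus red external bead signal; plate controls were DMSO negative control for no effect and cytochalasin-D positive control for full effect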
HIV Rev-RRE inh: disrupts HIV-1 Rev binding to RRE RNA | P05866 | Rev peptide-RRE RNA binding, FRET | inhibition, % at 8 µM | actives 0.79% (n = 97,000) | AID 704;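 active = inhibition above the screen-wide mean plus 3 SD, cut at about 35% in these data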;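 also: 0% = median DMSO wells and 100% = median Neomycin B control wells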
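System: Cy5-labelled duplex RRE RNA binding fluorescein-labelled HIV Rev peptide; Signal: fluorescein-to-Cy5 FRET, 480 nm excitation; Also added: labelled Rev peptide; Compound: one concentration, 8 µM nominal; Buffer or medium: HEPES pH 7.5 salt buffer with EDTA; Read-out: % inhibition of FRET ratio versus controls; Schedule: 5 min preincubation and 15 min binding, 25 °C.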
Cav3 T inh: human Cav3.2 channel inhibition, primary screen; actives 4% (n = 100,000); B-score at 10 µM; Cav3.2-expressing cells, Fluo-4 calcium fluorescence FDSS; hits give low values; O95180;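 active = single-dose well whose peak fluorescence ratio is a statistical outlier from its plate by either plate-standardised score or position-corrected B-score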
Pyk2 oligo antag: Pyk2 (human) oligomerization antagonism. Q14289. Q293 cells, Pyk2 FERM NanoBiT luminescence; hits give low values. z-score (the deposit names both 25 µM and 10 µM). actives 0.83% (n = 99,000). AID 1347419;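 active = Z-score of -3 or lower, scaled per plate to the spread of control and sample wells; inactive = z-score above -3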;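 also: negative z-score means lost luminescence so less FERM oligomerization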
Target sequence (Q14289 whole entry, looked up): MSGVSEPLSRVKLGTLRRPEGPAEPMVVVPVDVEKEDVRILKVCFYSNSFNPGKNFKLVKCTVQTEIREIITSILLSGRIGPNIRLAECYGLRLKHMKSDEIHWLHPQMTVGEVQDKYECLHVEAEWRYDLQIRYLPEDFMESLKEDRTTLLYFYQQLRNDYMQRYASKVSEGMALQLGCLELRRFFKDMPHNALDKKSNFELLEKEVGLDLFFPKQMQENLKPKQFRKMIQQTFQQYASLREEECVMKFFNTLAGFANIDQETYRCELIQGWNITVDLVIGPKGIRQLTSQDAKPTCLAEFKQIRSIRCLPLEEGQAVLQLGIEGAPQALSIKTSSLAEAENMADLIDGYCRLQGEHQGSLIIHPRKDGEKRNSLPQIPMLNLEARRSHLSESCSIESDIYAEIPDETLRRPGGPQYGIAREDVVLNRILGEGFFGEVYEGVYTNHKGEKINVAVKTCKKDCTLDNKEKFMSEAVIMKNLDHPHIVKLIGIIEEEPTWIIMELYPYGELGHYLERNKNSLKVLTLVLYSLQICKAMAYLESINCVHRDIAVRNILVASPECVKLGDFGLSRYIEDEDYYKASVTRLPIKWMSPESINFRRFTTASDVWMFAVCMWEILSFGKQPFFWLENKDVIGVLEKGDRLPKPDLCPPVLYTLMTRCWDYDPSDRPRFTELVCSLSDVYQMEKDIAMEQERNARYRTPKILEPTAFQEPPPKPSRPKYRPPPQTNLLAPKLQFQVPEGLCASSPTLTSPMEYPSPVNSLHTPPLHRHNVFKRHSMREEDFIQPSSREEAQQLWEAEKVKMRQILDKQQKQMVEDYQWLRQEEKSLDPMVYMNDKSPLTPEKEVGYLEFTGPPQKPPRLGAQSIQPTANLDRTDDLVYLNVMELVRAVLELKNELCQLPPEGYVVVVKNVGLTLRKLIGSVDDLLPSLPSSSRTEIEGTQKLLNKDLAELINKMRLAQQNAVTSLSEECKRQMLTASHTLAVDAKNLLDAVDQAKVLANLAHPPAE
Active calls of the source: *; x = no result given; [ ] = remark or other dose.

SMILES | DAT uptake mod | Measles CPE | Phagocytosis inh | HIV Rev-RRE inh | Cav3 T inh | Pyk2 oligo antag
CCCCCc1cc(O)c2c(C)cc(=O)oc2c1 | -1 | 63* | 1 | 6 | -0.11 | -2.7
C[n+]1ccn(CC(=O)c2ccc(Cl)cc2)c1 | x | 39* | -7 | x | x | x
CCOC(=O)c1c(C)c(C(=O)NCc2cccs2)c(C)n1CC | 2.8* | 10 | 1 | 8 | -0.062 | -0.41
Cc1ccccc1-n1c(SCC(=O)c2c(N)n(C)c(=O)n(C)c2=O)nc2sc3c(c2c1=O)CCCC3 | x | 23 | x | x | x | x
CCC(C)(C)c1nnc(NC(=O)c2cccc([N+](=O)[O-])c2)s1 | x | 4 | -4 | x | x | x
Cc1ccc2occ(/C=N/O)c(=O)c2c1 | -0.043 | 4 | -3 | 10 | -0.029 | 0.22
COc1cccc(NC(=O)COC(=O)c2nc3nccc(C)n3n2)c1 | -1.4 | 76* | x | 8 | 1.8 | 1.8
O=C(NCCc1c[nH]c2ccccc12)C1CCC(Cn2c(=S)[nH]c3ccccc3c2=O)CC1 (configuration not stated) | 1 | 10 | -1 | 0 | -5 | -1.7
O=C(COc1ccccc1)Nc1nc2ccccc2[nH]1 | 0.25 | 4 | -4 | 1 | -1.2 | 0.91
COc1ccc(NS(=O)(=O)c2cccc(N/C(=N\S(=O)(=O)c3ccccc3)c3ccc(F)cc3)c2)cc1 | x | 5 | -7 | x | x | -0.56
CCCN(CCC)C(=O)Cn1c(=O)n(CCCCCC(=O)Nc2ccccc2)c(=O)c2sccc21 | x | 8 | -8 | x | x | x
Cc1ccc(NC(=O)N(Cc2ccco2)C(C)c2ccco2)cc1C (configuration not stated) | 1.2 | 6 | x | 6 | -4.6* | -0.52
Cc1ccc(S(=O)(=O)N2CCN(C(=O)Cc3ccc4c(c3)OCCO4)CC2)cc1C | x | 13 | x | x | x | x
O=C(NC(CSCc1ccccc1)C(=O)N/N=C/c1ccc(O)cc1O)c1ccc([N+](=O)[O-])cc1 (configuration not stated) | 0.0078 | 20 | -4 | 8 | -4.7* | -1.6
COc1cccc(-c2nnc(NC(=O)c3ccc(S(=O)(=O)N4CC(C)OC(C)C4)cc3)o2)c1 (configuration not stated) | x | 5 | -1 | 3 | x | -4.1*
Cc1ccc(-c2noc(CSc3nnc(Cc4ccccc4)n3-c3ccc(Cl)cc3)n2)cc1 | 1.6 | 1 | -2 | 8 | -5.4* | -0.19
CCOC(=O)N1CCN(C(=O)c2ccc3c(c2)sc2nc(-c4ccc(OC)cc4)cn23)CC1 | 0.081 | 63* | 0 | -4 | 0.33 | 1.1
C/C=C/C=N/NC(=O)CN(c1ccc(Br)cc1)S(=O)(=O)c1ccccc1 | x | 3 | -1 | x | x | -0.26
CCCn1c(N2CCN(CC(=O)c3c(C)n(C)c4ccccc34)CC2)nc2c1c(=O)[nH]c(=O)n2C | 2.8* | 12 | 0 | -5 | 3.1* | 1.1
COc1ccc(-c2[nH]c(-c3ccc(SC)cc3)nc2SCC(=O)Nc2nccs2)cc1 | x | 7 | 1 | x | x | x
Fc1ccc(NC(=S)N2CCCC2)cc1Cl | x | 15 | x | x | x | x
Cc1nc(Cl)c(C(=O)NC(=O)NCc2ccccc2)c(C)c1Cl | x | 28 | -5 | x | x | x
COC(=O)c1ccc(NC(=O)C(=O)N2CCN(C(=S)Nc3ccc(C)cc3)CC2)cc1 | x | 12 | -12 | x | x | x
O=C(NCc1ccccn1)C1CCN(Cc2cnn(-c3ccccc3)c2-n2cccc2)CC1 | 0.19 | 13 | x | 1 | 1.2 | 0.05
CCc1nnc(NC(=O)c2ccc(S(=O)(=O)N3CCCCC3C)cc2)s1 (configuration not stated) | 0.24 | 8 | 0 | 3 | 0.072 | -0.62
SMILES | DAT uptake mod | Measles CPE | Phagocytosis inh | HIV Rev-RRE inh | Cav3 T inh | Pyk2 oligo antag
CN(CC(O)CON=C1c2ccccc2-c2ccccc21)S(=O)(=O)c1ccc(Br)cc1 (configuration not stated) | x | 41 | -8 | x | x | x
COC(=O)c1cc(NC(=O)c2cccc(C(F)(F)F)c2)c(=O)oc1C/C=N/OCc1cccc(Cl)c1Cl | 0.45 | 6 | 0 | 39* | -4.6* | 2.3
N#Cc1cc(C(=O)c2ccccc2OCC(=O)Nc2ccccc2)cn(C2CCCCC2)c1=O | x | 12 | -5 | x | x | x
CC(C(=O)Oc1ccc2c(c1)OCO2)N1C(=O)c2ccccc2C1=O (configuration not stated) | -0.4 | 19 | 0 | x | -3.6* | x
Cc1cc(N2CCCCCC2)nc2ccccc12 | 0.18 | 17 | 1 | 5 | -0.41 | -0.8
O=C(NC(Cc1ccccc1)C(=O)OCC(=O)N1CCc2ccccc21)c1ccco1 (configuration not stated) | -0.032 | 0 | -1 | x | -4.7* | 0.68
Cc1cccc(C(=O)NC(=S)Nc2ccc(S(=O)(=O)N3CCN(C)CC3)cc2)c1 | -0.61 | 19 | -2 | 0 | 0.44 | 0.44
Cc1ccc2cc(/C=C3\N=C(c4ccccc4)OC3=O)c(N3CCOCC3)nc2c1 | 0.6 | 4 | 1 | 39* | -6.6* | x
Cc1[nH]c2ccccc2c1SCCN | 0.3 | x | x | 1 | -0.45 | x
Cc1cccc(C(=O)N2CCN(c3ccc([N+](=O)[O-])c(N4CCOCC4)c3)CC2)c1 | -0.55 | 4 | x | 8 | 3.7* | -1.6
COc1ccc(CNc2nc(NCc3ccc(OC)cc3)n(C(C)=O)n2)cc1 | -0.25 | 33 | -2 | 0 | 0.016 | -0.56
N#Cc1c2n(c3c(=O)n(Cc4ccc(Cl)cc4)cnc13)CCCCC2 | 1.3 | 31 | -1 | 11 | x | -3.2*
COc1ccc(OC)c(N=c2oc3cc(O)ccc3cc2C(N)=O)c1 | -1.6 | 8 | -2 | 14 | x | -1.8
O=C(CSc1ncn[nH]1)NCCC(c1ccccc1)c1ccccc1 | -0.88 | 16 | -4 | 3 | -0.15 | -0.16
COc1ccc(-c2nnc(SC(C)C(=O)NCc3ccc4c(c3)OCO4)n2Cc2ccco2)cc1 (configuration not stated) | 0.36 | 7 | -1 | 13 | -5.3* | 0.38
Cc1c(NC(=S)Nc2ccccc2C(F)(F)F)cccc1[N+](=O)[O-] | x | 41* | -7 | x | x | x
CCOC(=O)C1CCN(C(=O)COC(=O)COc2ccccc2OC)CC1 | -8.5* | 10 | -1 | 5 | 0.021 | -0.14
COc1ccc(-c2noc(CCC(=O)N3CCN(c4cccc(C(F)(F)F)c4)CC3)n2)cc1 | -1.1 | 1 | x | 7 | -4.8* | -0.11
CC(Nc1nc(-c2ccc(F)cc2)cs1)c1nc2cc(Cl)c(Cl)cc2n1CCCO (configuration not stated) | -0.42 | x | x | x | -1.3 | x
CC1CCN(S(=O)(=O)c2ccc3c(c2)oc(=O)n3CC(=O)N2c3ccccc3CC2C)CC1 (configuration not stated) | x | 3 | 0 | 5 | x | x
CCOC(=O)c1ccccc1NC(=O)CSc1nc2ccccc2o1 | -0.56 | 11 | -1 | x | -1.3 | -0.54
O=S(=O)(c1ccccc1)c1nc(-c2cccs2)oc1NCCCn1ccnc1 | 2.5* | 25 | -1 | 6 | -1.4 | 0.04
O=C(NCCN1C(=O)S/C(=C\c2ccc(OC(F)F)cc2)C1=O)c1cnccn1 | x | 4 | x | x | x | x
